Seven compounds from ChEMBL document CHEMBL1287645, “Synthesis and anti-prion activity evaluation of aminoquinoline analogues” (Eur J Med Chem, 2010) can be followed below.

Calls of active or inactive are those of the source. The calls are words filed in the database; no cut-off is given here.

Experiment [1] addresses Major prion protein (Mesocricetus auratus) (UniProt P04273). Briefly: Inhibition of Syrian hamster prion protein (109-149) aggregation assessed as changes in light scattering at 1 uM by spectrofluorimetric analysis relative to control. Put shortly: (§1)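 Synthetic hamster PrP 109–149 peptide was solubilized in 50 mM MES pH 5.0 with 6 M urea and 10 mM SDS, where it stays unfolded. It was diluted at least 100-fold to 0.5 µM in 50 mM MES pH 5.0 containing increasing compound concentrations. Light scattering (450 nm excitation/emission) was followed over time. Maximum scattering was normalized to the no-compound control (100% aggregation) and to the peptide in 6 M urea (0%). Values are means of three independent measurements.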

For experiment [2] the target is unchanged. Briefly: Inhibition of Syrian hamster prion protein (109-149) aggregation assessed as compound concentration required to inhibit 50% aggregation by spectrofluorimetric analysis. Put shortly: as §1
Experiment [3] shares this target. Briefly: Reduction of thioflavin T binding to Syrian hamster prion protein (109-149) at 10 uM after 10 mins by fluorescence assay. Put shortly:
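Peptide at 1.0 µM was incubated with compound at 10 µM in pH 5.0 buffer. After 10 min, thioflavin T was added to 20 µM final. Emission was recorded from 470–520 nm with excitation at 450 nm. The integrated spectral area was corrected for probe emission without peptide. Values are means of three experiments.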

Experiment [4] shares this target. Briefly: Inhibition of Syrian hamster prion protein (109-149) aggregation assessed as changes in light scattering at 0.2 uM by spectrofluorimetric analysis relative to control. Put shortly:
as §1

For experiment [5] the target is unchanged. Briefly: Inhibition of Syrian hamster prion protein (109-149) aggregation assessed as changes in light scattering at 0.1 uM by spectrofluorimetric analysis relative to control. Put shortly: as §1

Sequence of Major prion protein (Mesocricetus auratus) (P04273 whole entry): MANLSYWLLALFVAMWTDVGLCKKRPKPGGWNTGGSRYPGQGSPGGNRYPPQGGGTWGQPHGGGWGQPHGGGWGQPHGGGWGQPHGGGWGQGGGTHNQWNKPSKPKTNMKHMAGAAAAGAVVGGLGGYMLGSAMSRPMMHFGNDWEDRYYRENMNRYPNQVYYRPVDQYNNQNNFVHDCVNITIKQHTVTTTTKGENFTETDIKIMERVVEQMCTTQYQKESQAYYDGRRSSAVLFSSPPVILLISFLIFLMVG

In the case of `CN(C)CCNc1ccnc2cc(Cl)ccc12`, the inhibition (commonly the change of the read-out against control, counted positive when it falls) in experiment [1] amounted to 82%. In addition, the C50 in experiment [2] was over 1 µM.

Take `OCCNc1ccnc2cc(Cl)ccc12`: in experiment [1], the inhibition was found to be 97%. Besides, the C50 in experiment [2] was over 1 µM. Further, the outcome in experiment [3] was Active.

Turning to `NCCNc1ccnc2cc(Cl)ccc12`, the inhibition in experiment [1] is 7.9%; in experiment [4], 50%; in experiment [5], 50%. The C50 in experiment [2] turned out to be 0.1 µM. In addition, in experiment [3], the outcome was Active.

`Nc1ccnc2cc(Cl)ccc12`: the figures for the inhibition in experiment [1], in experiment [4] and in experiment [5] were 8.4%, 50% and 50%, respectively. Further, in experiment [2], the C50 was found to be 0.2 µM. Also, the result in experiment [3] was Active.

Take `CCN(CC)CCNc1ccnc2cc(SC(F)(F)F)ccc12`: the inhibition in experiment [1] was 54%. Also, in experiment [2], the C50 was over 1 µM.

With `CNc1ccnc2cc(Cl)ccc12`, the inhibition in experiment [1] was 38.6%. In experiment [2], the C50 was over 0.9 µM. Moreover, the result in experiment [3] was Active.

For the compound `Clc1ccc2c(NC3CCCC3)ccnc2c1`, the C50 in experiment [2] was over 1 µM. In addition, the result in experiment [3] was Active.
